CYP2C19 inhib: inhibitors of human CYP2C19; P33261; CYP2C19 Supersomes, luciferin-H EGE luminescence, 30 min; inhibition, % at 5 µM; 96,000 tested, 21% active; AID 778;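 active = CYP2C19 inhibition above a set limit at 5 µM in the primary screen, cut at about 50% in these data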;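 also: plate controls were negative control wells for no effect and 2.5 mM tranylcypromine positive control for full effect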
Target sequence (P33261 whole entry, looked up): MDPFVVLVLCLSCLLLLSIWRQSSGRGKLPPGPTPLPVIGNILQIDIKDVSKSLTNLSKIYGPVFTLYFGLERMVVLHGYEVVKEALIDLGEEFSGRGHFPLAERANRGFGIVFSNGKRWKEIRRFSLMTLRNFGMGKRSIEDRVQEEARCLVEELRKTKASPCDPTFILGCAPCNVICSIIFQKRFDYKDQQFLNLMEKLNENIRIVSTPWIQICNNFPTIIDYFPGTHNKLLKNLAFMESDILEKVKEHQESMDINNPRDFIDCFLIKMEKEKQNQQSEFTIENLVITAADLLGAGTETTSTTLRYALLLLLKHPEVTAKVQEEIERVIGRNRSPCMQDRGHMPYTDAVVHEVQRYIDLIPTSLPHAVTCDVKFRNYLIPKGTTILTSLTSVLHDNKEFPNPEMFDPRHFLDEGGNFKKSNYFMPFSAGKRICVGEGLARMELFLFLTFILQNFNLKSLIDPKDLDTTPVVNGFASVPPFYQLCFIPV
CYP2C9 inh: inhibitors of human CYP2C9; P11712; CYP2C9 Supersomes, luciferin-H conversion, luminescence; inhibition, % at 5 µM; 96,000 tested, 20% active; AID 777;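 active = blocking of liver enzyme CYP2C9 beyond about 50% at 5 µM, limit read from the data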
Ecoli tolC: E. coli tolC mutant growth inhibition; E. coli BW25113 tolC mutant growth, OD615; growth inhibition, % at 10 µM (by protocol); 65,000 tested, 2.2% active; AID 573;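 active = growth inhibition at or above a cutoff equal to the mean over every tested compound plus 3 SD, cut at about 60% in these data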;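 also: growth measured after 20 h incubation at 37 °C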
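Test system: tolC-deleted E. coli BW25113 | Medium: LB with kanamycin 50 µg/mL | Compound dosing: Single concentration, 10 µM final per compound | Schedule: 37 °C, 20 h exposure | Measured by: OD at 615 nm | Evaluation: Percent growth inhibition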
E coli WT exp: growth inhibitors of E. coli BW25113 wild type | OD600 absorbance | growth inhibition, % at 100 µM | 98,000 tested, 0.15% active | AID 710;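 active = growth inhibition above about 50% at one test dose, limit read from the data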;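 also: growth measured after 20 h incubation at 37 °C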
CYP2C19 activ: activators of human cytochrome P450 2C19; P33261; recombinant CYP2C19, luciferin-H EGE luminescence; active compounds read high; 0 = fully inhibited enzyme, 1 = untreated enzyme; activation factor at 5 µM; 96,000 tested, under 10 active;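 active = activation factor of at least 2 at 5 µM in the primary screen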;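 also: 0 = wells with 2.5 mM tranylcypromine and 1 = vehicle-only wells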
CYP2C9 act: increases human cytochrome P450 2C9 activity | recombinant CYP2C9, luciferin-H conversion, luminescence; active compounds read high; factor 1 = untreated enzyme, 0 = blocked | activation factor at 5 µM | 96,000 tested, 1.4% active | AID 1024;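 active = activation factor of 2 or more for CYP2C9 at a 5 µM dose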;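 also: 0 = sulfaphenazole-blocked wells and 1 = vehicle-only wells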
Starred values were filed as active, the others as inactive; nt = no result given. Compounds with a hit are over-represented: about 29% of the library has one in this group of screens.

SMILES	CYP2C19 inhib	CYP2C9 inh	Ecoli tolC	E coli WT exp	CYP2C19 activ	CYP2C9 act
CC(C)(C)N1CC(c2nc3ccccc3n2Cc2ccc(Cl)cc2)CC1=O (stereo not drawn)	72.2*	93.0*	nt	11.0	0.3	0.1
CCCc1[nH]nc2c1C(c1cc(OC)cc(OC)c1)C(C#N)=C(N)O2 (stereo not drawn)	34.1	31.4	-4.5	1.0	0.7	0.7
COc1ccc2oc(=O)c(C(=O)N3CCN(c4ccccc4C)CC3)cc2c1	0.7	-0.5	14.5	5.0	1	1
N#CCCCCn1c(-c2cncs2)nc2ccccc21	55.8*	-9.0	0.5	0.0	0.4	1.1
COc1ccc(NC(=O)Nc2nnc(N3CCCCC3C)s2)cc1OC (stereo not drawn)	nt	nt	0.0	nt	nt	nt
COc1ccc(C2(C(N)=O)CCCCC2)cc1OC	46.6	6.4	-7.8	3.0	0.5	0.9
COc1ccc(CCN(Cc2cc3cccc(C)c3[nH]c2=O)C(=O)NC2CCCCC2)cc1OC	65.8*	74.6*	nt	-2.0	0.3	0.3
O=C(c1cc(-c2ccco2)on1)N1CCN(C(c2ccccc2)c2ccccc2)CC1	6.0	43.7	9.5	6.0	0.9	0.6
Cc1cc(C(=O)N2CCCCCC2)cs1	57.9*	-6.9	2.1	4.0	0.4	1.1
Cn1c(SCC(=O)NCc2ccc3c(c2)OCO3)nnc1-c1cc2ccccc2cc1O	nt	nt	21.7	-2.0	nt	nt
CCc1nc(NCCN2CCOCC2)c(C#N)c2c1CCCC2	68.7*	9.6	5.1	14.0	0.3	0.9
O=C(c1ccc(Br)o1)N1CCN=C1SCc1cccc(F)c1	90.9*	59.2*	-1.1	-1.0	0.1	0.4
COc1ccc(C(=O)CSc2nnc(Cn3nnc4ccccc43)n2C)cc1	15.7	28.5	nt	-2.0	0.8	0.7
COc1cccc(OC)c1OCCN(C)C	6.9	2.5	nt	5.0	0.9	1
c1cc2c(cc1-c1cnc3n1CCC3)OCCO2	-2.7	-2.0	1.6	12.0	1	1
CCOC(=O)C1=C(N)Oc2cc(C)n(C)c(=O)c2C1c1ccncc1 (stereo not drawn)	71.9*	72.6*	-16.4	-9.0	0.3	0.3
CCOC(=O)c1ccc(CSc2ncn[nH]2)o1	20.6	4.3	3.6	3.0	0.8	1
C=CCn1c(COc2ccc(Cl)cc2)nnc1SCC(=O)N/N=C/c1cccc(O)c1	10.4	29.1	nt	-7.0	0.9	0.7
C=CCNc1oc(/C=C/c2ccccc2)nc1C#N	68.1*	73.6*	nt	0.0	0.3	0.3
CCCCn1c(=O)[nH]c(=O)c2c1nc(-c1ccsc1)n2Cc1ccccc1	18.0	4.8	nt	-1.0	0.8	1
Cc1cc2ccccn2c1C(=O)c1nc(N2CCOCC2)ncc1Cl	46.4	-2.1	nt	2.0	0.5	1
COCc1[nH]nc2c1C(c1ccccc1Cl)C(C#N)=C(N)O2 (stereo not drawn)	47.3	33.9	-8.9	8.0	0.5	0.7
COc1cccc(-c2nn(C)c3sc(C(=O)NCc4ccc5c(c4)OCO5)cc23)c1	75.8*	87.2*	19.9	-7.0	0.2	0.1
O=c1nc(NCc2ccccc2Cl)cn[nH]1	-2.7	-11.9	nt	2.0	1	1.1
C=CCN1N=C(c2ccc(Cl)s2)CSC1=O	72.5*	38.8	nt	3.0	0.3	0.6
SMILES	CYP2C19 inhib	CYP2C9 inh	Ecoli tolC	E coli WT exp	CYP2C19 activ	CYP2C9 act
Cc1ccc(NC(=O)CN(C)S(=O)(=O)c2cccc3cccnc23)cc1	41.1	77.8*	10.0	-2.0	0.6	0.2
CCOc1ccc(N2CC(C(=O)Nc3ccccc3N3CCOCC3)CC2=O)cc1 (stereo not drawn)	41.2	85.0*	nt	3.0	0.6	0.2
COc1ccc(C2C3=C(N=C4SCC(=O)N42)c2ccccc2CC3)cc1OC (stereo not drawn)	39.2	54.0*	14.5	-9.0	0.6	0.5
CCCCc1ccc(-c2nc(-c3ccncc3)no2)cc1	84.2*	67.4*	16.5	-12.0	0.2	0.3
Cc1cccc(NC(=O)CC2SC(=NC3CCCCC3)NC2=O)c1 (stereo not drawn)	27.0	65.8*	-0.5	3.0	0.7	0.3
COc1cc(C2Nc3ccc4ncccc4c3C3=C2C(=O)CCC3)ccc1O (stereo not drawn)	91.2*	65.6*	11.1	3.0	0.1	0.3
CC1(C)Cc2ccccc2C(N)=C1C#N	93.7*	77.6*	3.8	-3.0	0.1	0.2
O=C(Nc1ccc(-c2nc3ccccc3[nH]2)cc1)c1ccco1	66.4*	39.0	16.1	-11.0	0.3	0.6
COc1cccc(NC(=O)c2cc(-c3cccnc3)nc3c(Cl)cccc23)c1	38.4	77.4*	nt	-14.0	0.6	0.2
COC(=O)c1ccc(CSc2nc(N3CCOCC3)c3c(c2C#N)CC(C)(C)OC3)o1	68.6*	97.8*	9.6	5.0	0.3	0
O=C(Nc1ccccc1C(=O)N1CCOCC1)C1COc2ccccc2O1 (stereo not drawn)	15.0	-2.9	-13.6	7.0	0.8	1
Cn1c(O)c(C=NC(CC(N)=O)C(=O)O)c(=O)n(C)c1=O (stereo not drawn)	1.6	-13.4	-6.3	1.0	1	1.1
O=C(Nc1ccc(C(=O)Oc2ccccc2)c(O)c1)c1ccco1	41.3	42.2	31.4	-3.0	0.6	0.6
Cc1ccc(NS(=O)(=O)c2ccc(NC(=O)c3cccs3)cc2)cc1	32.2	51.4*	nt	2.0	0.7	0.5
CCCCC(=O)Nc1ccc(NC(=O)c2ccccc2OC)cn1	77.9*	-247.1	-5.9	-3.0	0.2	3.5*
Cc1[nH]c2ccc(C(=O)O)cc2c1C	99.1*	19.4	nt	-11.0	0	0.8
COc1ccccc1NC(=S)NCCc1c[nH]c2ccccc12	85.7*	-135.0	nt	8.0	0.1	2.4*
Cc1cc(C)c(NC(=O)CSc2nnc(-c3ccncc3)n2Cc2ccco2)c(C)c1	27.1	37.8	nt	-6.0	0.7	0.6
Cc1ccc(Sc2nc(-c3ccccc3)ccc2C#N)cc1	-1.3	18.9	nt	-17.0	1	0.8
O=C(CN1CCOCCOCCN(CC(=O)Nc2ccccc2)CCOCC1)Nc1ccccc1	18.7	30.0	-31.0	0.0	0.8	0.7
CN(C(=O)c1cccc(C#N)c1)c1nnc(-c2ccncc2)s1	93.3*	70.3*	-12.1	-4.0	0.1	0.3
COC(=O)c1cc(C(=O)c2cccc(Cl)c2Cl)cn1C	90.2*	-96.1	nt	2.0	0.1	2*
COc1cc(OC)nc(NC(=O)CSc2nnc(-c3ccccc3)n2C2CCCCC2)n1	nt	nt	1.9	nt	nt	nt
COCCN1C(=O)C(=O)/C(=C(/O)c2cccc(S(=O)(=O)N(C)C)c2)C12C(=O)N(C)c1ccccc12 (stereo not drawn)	-15.9	83.5*	-0.3	4.0	1.2	0.2
CCn1c(SCC(=O)Nc2nc3c(s2)CCCC3)nnc1-c1ccccc1	81.2*	87.8*	40.4	9.0	0.2	0.1
